Source: PubChem BioAssay (several laboratories)
Rows were chosen to be rich in hits. Some 2.2% of all compounds tested hit in one or more screens of this group.
IEC-6 tox: kills IEC-6 intestinal cells in KLF5 counter-screen; IEC-6 cytotoxicity, luminescence viability; inhibition, % at 5 µM; 0.78% of 290,000 active; in the data active = inhibition above about 22%;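 also: 0% = plate median of test compound wells and 100% = cytotoxic reference compound wells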
Ba/F3 V617F tox: reduce viability of Ba/F3 cells dependent on JAK2V617F | Ba/F3 EpoR-JAK2V617F viability, ATP luminescence | inhibition, % at 5.6 µM | 1.1% of 220,000 active | AID 1446;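 active = inhibition above the campaign mean plus 3 SD over all tested compounds, cut at about 24% in these data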;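 also: cytokine-independent growth of Ba/F3 cells driven by EpoR plus mutant JAK2; 0% = DMSO-treated cells and 100% = JAK inhibitor I control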
BaF3 tox: counter-screen for JAK2V617F inhibitors: parental Ba/F3 viability inhibitors | CellTiter-Glo ATP luminescence | 1.1% of 220,000 active | inhibition, % at 5.6 µM | AID 1486;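 active = inhibition above a per-campaign cutoff, the mean inhibition of all tested compounds plus 3 SD, cut at about 27% in these data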;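 also: 0% = DMSO wells and 100% = JAK Inhibitor I control wells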
bCat nuc transl: modulators of beta-catenin nuclear translocation; HeLa beta-catenin nuclear translocation, immunofluorescence imaging; nuclear translocation activity, % at 5 µM; 0.3% of 190,000 active; AID 1665;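 active = nuclear translocation activity above 50% at 5 µM, with a well cell count of 50 or more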;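 also: per-cell ratio of nuclear to cytoplasmic median beta-catenin stain intensity; plate controls were DMSO negative control for no effect and GSK-3 inhibitor IX positive control for full effect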
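Test system: human HeLa cells, endogenous beta-catenin. Times: 24 h compound exposure, 37°C. Measured by: beta-catenin immunofluorescence imaging with DAPI.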
MT stabilize HCS: microtubule stabilizers in HeLa cells; HeLa tubulin immunostaining HCS, 24 h; share of cells brighter than vehicle mean+2SD; % tubulin-high responders, % at 10 µM; 0.83% of 200,000 active; AID 2205;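 active = plate Z-score above 3 for both tubulin-high and condensed-nucleus cell shares, with cell loss under 80%, at 10 µM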;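 also: anti alpha tubulin signal scored within the nucleus-defined area of each cell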
APP 5UTR inh: APP translation inhibition; 0.82% of 190,000 active; SH-SY5Y APP 5'UTR-luciferase reporter, luminescence; inhibition, % at 2 µM;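 active = inhibition above a set limit, derived from the sample mean plus 3 SD, cut at about 45% in these data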
An asterisk follows results filed as active; x = not tested or not shown.

SMILES	IEC-6 tox	Ba/F3 V617F tox	BaF3 tox	bCat nuc transl	MT stabilize HCS	APP 5UTR inh
COc1ccc(CNC(=O)[C@@H](C)NC(=O)C2CCN(C(=O)[C@@H](N)CCSC)CC2)cc1	1	x	x	x	x	x
Cn1c(N=Nc2ccccc2)nc2ccccc21	38*	31*	31*	10	2	-180
Cc1ccn2c(NC3CCCC3)c(-c3ccccn3)nc2c1	2	3	7	-6	2	1
O=C(O)CSc1ncnc2sc3c(c12)CCCC3	2	-1	90*	-2	2	-13
CC(/C=C1\SC(=O)N(CCCC(=O)O)C1=O)=C\c1ccccc1	-4	3	3	-4	3	78*
COc1ccc(C(=O)CCS(=O)(=O)c2ccc(C)cc2)cc1OC	4	x	x	x	x	x
Cn1c(-c2cccs2)[n+](C)c2ccccc21	7	49*	32*	-3	2	-7
Fc1ccc(-c2nc3ccccc3[nH]2)cc1	4	2	63*	1	1	-103
COC(=O)c1cccc(NS(=O)(=O)c2ccc(OC)cc2)c1C	22	1	7	53*	35*	0
O=C(CC1C(=O)NCCN1Cc1ccccc1C(F)(F)F)NCCc1ccccn1 (stereo not given)	8	1	80*	1	3	14
Cc1cc(C)c2c(c1)-c1c(ssc1=S)C(C)(C)N2C(=O)CSc1nncn1C	11	0	4	-1	18*	2
N#Cc1c(C(F)(F)F)cc(-c2cccs2)nc1SCc1cccnc1	1	0	7	x	42*	-9
O=C(c1cn(-c2ccccc2)nc1-c1ccccc1)N1CCN(c2ccccn2)CC1	1	0	7	-4	36*	-14
CC[C@@]12C(=O)N(c3ccc(OC)cc3)C(=O)N1[C@H](c1ccc(Cl)cc1)[C@@H]1C(=O)N(C3CCCCC3)C(=O)[C@@H]12	-3	x	x	x	x	x
O=C(O)CSCC(=O)Nc1ccc(C2CCCCC2)cc1	10	-1	2	0	2	68*
COC(=O)CCC(=O)c1oc2ccc(OC)cc2c1N	-1	-1	3	-4	3	64*
CC(C)CNC(=O)c1c(F)c(F)c(F)c(F)c1F	-6	11	74*	-1	3	-14
O=C(NCCCNC(=O)c1cc(Cl)ccc1Cl)c1ccco1	-9	x	x	x	x	x
COc1ccc(C(=O)/C=C/C(=O)N(CC(=O)NC2CCCCC2)Cc2ccccc2)c(O)c1	-5	-2	7	14	3	73*
Cc1ccc(NC(=O)c2cccc3c2C(=O)N(C2CCCCC2)C3)c(Cl)c1	-1	x	x	x	x	x
CCOc1ccccc1CN1CCN(Cc2ccc(C)o2)CC1CCO (stereo not given)	4	1	4	-1	1	-6
O=C(CCC1CCN(C(=O)c2ccccc2Cl)CC1)NCc1ccc(F)cc1	-4	x	x	x	x	x
CC1(C)CC(=O)C(C(=S)Nc2ccc(F)cc2)=C(NCCN2CCOCC2)C1	-2	2	6	-1	4	3
CCOC(=O)C(=CNc1cc(C)nn1C(C)(C)C)C(=O)OCC	0	-2	9	-1	1	x
COc1ccccc1N1CCN(c2ccc([N+](=O)[O-])cc2Cl)CC1	-1	-5	-2	3	21*	0
SMILES	IEC-6 tox	Ba/F3 V617F tox	BaF3 tox	bCat nuc transl	MT stabilize HCS	APP 5UTR inh
CCC(=O)Nc1nonc1-c1nc2ccccc2n1Cc1ccccc1	-9	-5	-2	1	15	3
CSc1cccc(-n2cc(-c3ccc4c(c3)OCO4)[nH]c2=O)c1	10	2	29*	162*	19*	-59
CC(=O)c1cccc(N=c2scc(-c3ccc(S(=O)(=O)N4CCOCC4)cc3)n2CCO)c1	4	43*	47*	x	1	17
Cc1ccccc1NC(=O)C1CC(=O)OC12CCOC(C)(C)C2 (stereo not given)	-7	-5	1	-2	3	-2
CCCN1C(=O)/C(=C\C=C2\N(CC)c3ccccc3C2(C)C)SC1=S	0	-1	3	0	27	-22
COc1cc2ncnc(NCc3ccc(C)o3)c2cc1OC	10	1	3	-1	4	-4
OC(c1cc(-c2ccc(C(F)(F)F)cc2)nc(C(F)(F)F)c1)C1CCCCN1 (stereo not given)	40*	96*	53*	34	x	x
CCOc1ccc2c(c1)sc(N)[n+]2Cc1cc(C)cc2cccnc12	76*	86*	80*	152*	14*	94*
CCn1c2ccccc2c2cc(NC(=O)c3cc(C)on3)ccc21	4	-1	2	-1	20*	-11
O=C(Nc1ccc(Cl)cc1C(F)(F)F)C(Sc1nnc(-c2cccs2)o1)c1ccccc1 (stereo not given)	8	-1	5	33	14*	-30
Cc1csc(=Nc2cccnc2)n1CC1CCCCC1	-7	10	16	x	2	16
Oc1[nH]c2ccc(Br)cc2c1N=NC(=S)N1CCOCC1	88*	95*	94*	1	x	x
Cc1ccc(NC(=O)Nc2ccnc(-c3cccnc3)n2)cc1	-3	3	2	x	2	83*
CCOC(=O)C1=C(CS(=O)(=O)c2ccc(F)cc2)NC(=O)NC1c1ccc(O)c(O)c1 (stereo not given)	-3	x	x	x	x	x
Cc1ccn2c(Nc3ccc4c(c3)OCO4)c(-c3ccccn3)nc2c1	-6	-3	4	-2	3	52*
Cc1ccc(S(=O)(=O)/N=C2\C=C(Nc3cccc(C(=O)O)c3)C(=O)c3ccccc32)c(C)c1	8	x	x	x	x	x
Cn1cc([N+](=O)[O-])c(C(=O)n2cccn2)n1	4	2	3	-1	x	x
Cc1cc(-c2ccccc2)nc2[n+]1CCN2C	-3	68*	62*	0	4	-12
COc1cc(C(=O)Nc2nc(C)c(Cc3ccc4c(c3)OCO4)s2)cc(OC)c1OC	16	82*	74*	16	15*	86*
Nc1nc(CCl)nc(Nc2ccccc2)n1	-2	4	5	3	6	-15
CCOc1ccc(CCNC(=O)c2c(C)nn(-c3ccccc3)c2Cl)cc1OCC	-2	x	x	x	x	x
COCCNC(=O)C(c1ccc(F)cc1)N(C(=O)CCC(=O)Nc1ccccn1)c1ccc(C)cc1 (stereo not given)	4	x	x	x	x	x
C=CCOc1ccc(/C=C2\SC(N3CCCCC3)=NC2=O)cc1	1	x	x	x	x	x
C=CCOc1ccc(C2NC(=S)NC(C)=C2C(=O)c2ccccc2)cc1OC (stereo not given)	3	-3	-3	-2	4	10
COc1ccc(NC(=S)NC23CC4CC(CC(C4)C2)C3)cc1OC	8	x	x	x	x	x
CC(=O)N(C)c1cccc([N+](=O)[O-])c1	-6	-5	0	0	4	87*
CCOc1ccccc1CN1CCN(Cc2ccc(C)o2)C(CCO)C1 (stereo not given)	2	1	80*	2	2	5
O=C(c1cc(-c2cccs2)nc2ccccc12)N1CCN(c2ccccc2)CC1	2	8	12	25	19*	-12
CC(C)Cc1nnc(NC(=O)CCC(=O)NC2CCCCC2)s1	-6	x	x	x	x	x
